PAD4 inh = human PAD4 inhibitors, primary screen, biochemical, fluorescence polarization, 1536-well format; Protein-arginine deiminase type-4 (Homo sapiens), Q9UM07; recombinant PAD4, RCA probe fluorescence polarization; inhibition, % at 6.36 µM; hit rate 0.41% among 330,000; AID 485272, 2010;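 active = percent inhibition above a cutoff equal to the mean of all tested compounds plus 3 SD, cut at about 15% in these data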;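 note: 0% = PAD4 with RCA probe and DMSO and 100% = probe without PAD4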
LYPLA2 inh = LYPLA2 inhibitors, primary screen, counter-screen for PME1 inhibitor project, biochemical, fluorescence polarization, FP-Rh probe ABPP. Acyl-protein thioesterase 2 (Homo sapiens), O95372. recombinant LYPLA2. inhibition, % at 5.9 µM. hit rate 0.38% among 320,000. AID 2177, 2009;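 active = inhibition above the screen-wide mean plus 3 SD, limit set per campaign, cut at about 26% in these data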;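 note: 0% = LYPLA2 with DMSO and 100% = wells lacking LYPLA2 enzyme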
Target sequence (O95372 whole entry, looked up): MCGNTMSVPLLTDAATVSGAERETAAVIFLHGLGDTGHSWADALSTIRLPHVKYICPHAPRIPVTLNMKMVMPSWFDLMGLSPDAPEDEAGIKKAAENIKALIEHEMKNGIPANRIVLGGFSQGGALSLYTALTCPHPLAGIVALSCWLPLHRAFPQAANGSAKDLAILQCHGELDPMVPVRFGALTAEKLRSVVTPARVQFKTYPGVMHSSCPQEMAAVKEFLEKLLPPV
PME-1 primary = PME-1 inhibitors via competitive probe labeling, primary screen, biochemical, fluorescence polarization, FP-Rh probe, HTS; inhibition, % at 5.9 µM; AID 2130, 2009; Protein phosphatase methylesterase 1 (Homo sapiens), Q9Y570; hit rate 0.53% among 320,000; recombinant PME-1;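 active = inhibition above the campaign mean of all compounds plus 3 SD, cut at about 26% in these data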;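 note: competitive labeling of PME-1 active site by serine hydrolase directed probe; 0% = PME-1 with DMSO and 100% = wells lacking PME-1 enzyme; inhibitors block probe labeling so polarization falls and inhibition rises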
RBBP9 inhibitor = human RBBP9 inhibitors, primary screen, biochemical, fluorescence polarization, FP-Rh probe, HTS; Serine hydrolase RBBP9 (Homo sapiens), O75884; recombinant RBBP9; inhibition, % at 7.94 µM; hit rate 0.2% among 220,000;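 active = inhibition above the campaign mean of all tested compounds plus 3 SD, cut at about 14% in these data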;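 note: plate controls were DMSO wells with RBBP9 for no effect and wells lacking RBBP9 protein for full effect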
Target sequence (O75884 whole entry, looked up): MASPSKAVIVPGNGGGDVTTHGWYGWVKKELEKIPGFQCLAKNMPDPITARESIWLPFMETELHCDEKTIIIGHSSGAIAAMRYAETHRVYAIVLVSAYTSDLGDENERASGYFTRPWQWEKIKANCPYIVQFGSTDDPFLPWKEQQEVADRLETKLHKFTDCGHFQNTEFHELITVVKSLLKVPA
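System: RBBP9 protein | Quantity: 2.5 µM RBBP9 dispensing solution, before mixing | Reagent: FP-Rh probe, 375 nM dispensing solution | Timing: Enzyme-compound preincubation 30 min, then probe labeling 45 min, 25 °C | Measured by: Fluorescence polarization | Read-out: % inhibition | Replication: One well per compound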
Fam108B counter = mouse Fam108B serine hydrolase inhibitors, primary screen, counter-screen for RBBP9 inhibitor project, biochemical, fluorescence polarization; recombinant Fam108B, FP-Rh probe fluorescence polarization; inhibition, % at 9.51 µM; hit rate 0.33% among 300,000;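 active = inhibition above the screen mean inhibition plus 3 SD, computed separately per campaign, cut at about 18% in these data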;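 note: inhibitors lower polarization as less probe binds the enzyme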
LYPLA1 inh = LYPLA1 inhibitors, primary screen, counter-screen for PME1 inhibitor project, biochemical, fluorescence polarization, FP-Rh probe ABPP; AID 2174, 2009; recombinant LYPLA1; inhibition, % at 5.9 µM; Acyl-protein thioesterase 1 (Homo sapiens), O75608; hit rate 0.16% among 320,000;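 active = inhibition above the mean of all tested compounds plus 3 SD, set per campaign, cut at about 14% in these data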;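 note: inhibitors block serine hydrolase probe labeling of LYPLA1 so polarization falls; 0% = enzyme with DMSO and 100% = wells lacking LYPLA1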
Target sequence (O75608 whole entry, looked up): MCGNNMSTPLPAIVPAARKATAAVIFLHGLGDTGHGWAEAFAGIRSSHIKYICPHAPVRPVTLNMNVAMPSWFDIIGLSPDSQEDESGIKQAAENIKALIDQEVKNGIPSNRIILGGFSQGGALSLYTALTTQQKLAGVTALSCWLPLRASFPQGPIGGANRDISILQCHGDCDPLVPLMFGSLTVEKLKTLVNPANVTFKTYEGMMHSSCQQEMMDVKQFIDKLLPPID
RBBP9 inh conf = human RBBP9 inhibitors, retest, confirmation, biochemical, fluorescence polarization, FP-Rh probe, triplicate | shares compounds with RBBP9 inhibitor | recombinant RBBP9 | inhibition, % at 7.94 µM | hit rate 36% among 410 | AID 1537, 2009;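 active = inhibition above the hit cutoff derived for the primary screen, cut at about 15% in these data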;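 note: 0% = RBBP9 with DMSO and 100% = wells lacking RBBP9 protein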
* hit, by the source's call; . = no result shown. Most compounds without a hit are left out; they make up all but 1.3% or so of the library.

SMILES | PAD4 inh | LYPLA2 inh | PME-1 primary | RBBP9 inhibitor | Fam108B counter | LYPLA1 inh | RBBP9 inh conf
Cc1ccc(C(C)C)c(OCc2ccc(C(=O)N/N=C/c3ccc(C(=O)O)cc3)cc2)c1 | -3 | -19 | -14 | -10 | -46 | -22 | .
CCOC(=O)C1(Cc2ccc(OC)cc2)CCN(C(=O)c2cccc3nccnc23)CC1 | 1 | -1 | -2 | 16* | 4 | -1 | 2
O=C(COc1ccc2ccccc2c1)Nc1ccc(Cc2ccncc2)cc1 | 0 | 6 | -8 | 28* | -4 | 1 | 3
O=C(Nc1ccccc1)C1=C[C@@H](C2CC2)C[C@@H](OCc2ccc(CO)cc2)O1 | -1 | 0 | 2 | -10 | 1 | -2 | .
COc1ccccc1N1CCN(C(=O)c2cn(Cc3ccccc3)nc2-c2cccnc2)CC1 | -2 | -3 | -6 | . | . | -2 | .
COC(=O)C1=C(N)N(c2ccccc2F)C2=C(C(=O)CC(C)(C)C2)C1c1ccc(OC)c(OC)c1 (configuration not stated) | 6 | 13 | 6 | -6 | 1 | 5 | .
O=C(NCc1ccccc1)c1cccc(NS(=O)(=O)c2cccc3cccnc23)c1 | -1 | -1 | 8 | -5 | 1 | -6 | .
Cc1cccc(N2CCN(C(=O)c3cc(S(=O)(=O)N(C)C)ccc3N3CCCC3)CC2)c1C | -1 | 6 | 1 | 15* | 3 | 7 | 2
COc1cc(NC(=O)CN(C)S(=O)(=O)c2ccc3c(c2)CC(C)N3C(C)=O)cc(OC)c1OC (configuration not stated) | -1 | 4 | 2 | . | -3 | 7 | .
O=C(c1ccccc1F)N1CCN(c2ccc([N+](=O)[O-])cc2-n2cccc2)CC1 | -4 | 8 | 4 | 16* | 2 | 0 | 4
Cc1cc(C)nc(/N=C(\NC(=O)C(C)(C)C)Nc2ccc(F)cc2)n1 | 1 | -2 | -12 | 15* | 1 | -3 | 7
CCCCOP(=O)(OCCCC)C1(NS(=O)(=O)c2ccccc2)C=CC(=O)c2ccccc21 (configuration not stated) | -21 | -10 | 9 | 24* | -2 | -9 | 16*
Cc1c(NC(=O)COC(=O)C2(c3ccc(F)cc3)CCCC2)c(=O)n(-c2ccccc2)n1C | -4 | -7 | 10 | -5 | -3 | 0 | .
N#CC1=C(N)Oc2ccc3ccc(O)cc3c2C1c1ccsc1 (configuration not stated) | . | . | . | 53* | . | . | 47*
Cc1cc(C)nc(SCC(=O)NC2=NC(=O)C(C)S2)n1 (configuration not stated) | 2 | -1 | -9 | -7 | -3 | 2 | .
O=C(Cn1nnc2ccccc2c1=O)N1CCCc2ccccc21 | 0 | 22 | -4 | 16* | 4 | -3 | -1
O=C(C[n+]1ccc(C(=O)NCCCO)cc1)c1cccc(Br)c1 | -2 | -1 | -4 | 63* | 2 | 2 | 6
Cc1cc(-c2onc(C)c2C(N)=O)no1 | 3 | 2 | -1 | 14* | 1 | 1 | 6
O=C(Nc1ccc(O)cc1)c1cccc(Oc2ccc([N+](=O)[O-])cc2)c1 | -4 | 18 | 5 | -6 | 3 | 1 | .
Cc1ccc(S(=O)(=O)NCCC(=O)N2CCN(Cc3ccccc3)CC2)cc1 | -1 | 1 | 0 | 29* | 0 | 2 | 6
Oc1ccc(Nc2nc(-c3ccc(O)cc3)cs2)cc1 | -2 | -2 | 5 | 18* | 6 | -4 | 14*
O=Cc1cc(N=Nc2cccc(C(=O)O)c2)ccc1O | -2 | 6 | 1 | 18* | 7 | 1 | -2
Cc1ccc(S(=O)(=O)c2c(N)n(CCCN(C)C)c3nc4ccccc4nc23)cc1 | 1 | -1 | 0 | -4 | 1 | 2 | .
COCCn1c(=O)[nH]c2cc(C(=O)N3CCN(c4ccccc4)CC3)ccc2c1=O | 0 | 7 | -6 | . | -1 | 4 | .
CC1=NN(c2ccc(C(=O)O)cc2)C(=O)CC1 | 3 | -5 | 2 | . | 2 | 3 | .
SMILES | PAD4 inh | LYPLA2 inh | PME-1 primary | RBBP9 inhibitor | Fam108B counter | LYPLA1 inh | RBBP9 inh conf
N#CC1=C(SCC(=O)Nc2cccc3cccnc23)NC(=O)C(C#N)C12CCCCC2 (configuration not stated) | 0 | 3 | 7 | -6 | 4 | 1 | .
CC(C)(C)N1CCC1C(N)=O (configuration not stated) | 3 | 3 | -4 | 18* | 6 | -4 | 2
Cc1cc(C)nc(Sc2c(C)nn(-c3ccccc3)c2C)n1 | -1 | 2 | -2 | 15* | 6 | 1 | 0
COc1cc(C(=O)NCCCn2ccnc2)cc(OC)c1OC | -4 | 3 | -1 | 14* | -2 | -2 | 0
COc1ccc(-c2csc3nc(-c4ccc(C)cc4)oc(=O)c23)cc1OC | -3 | 3 | 10 | 0 | -1 | -4 | .
CCCN(CC(=O)Nc1cc(C)on1)CC(=O)Nc1ccccc1C | 0 | -2 | 6 | . | . | 0 | .
CCOc1ccc(N(C)C(=O)CCc2nnc3ccc(N4CCCCC4)nn23)cc1 | 5 | 2 | -2 | . | 0 | -3 | .
CC(=O)c1ccccc1OC(=O)COc1ccc(Cl)cc1C | -2 | -3 | 4 | 1 | 1 | 2 | .
CN(C)c1ccc(C(=S)N2CCN(c3ccc([N+](=O)[O-])cc3)CC2)cc1 | -2 | 2 | 3 | -10 | 8 | -3 | .
CCC/C(=N\NC(=O)c1csc(C)c1C)c1cccs1 | -4 | -4 | 3 | 16* | -1 | 2 | 12
CCOc1cc(C(=O)NC(C)C2CCCO2)cc(OCC)c1OCC (configuration not stated) | 1 | -1 | -1 | 16* | 0 | 0 | 11
Cc1ccc(NS(=O)(=O)c2cccc([N+](=O)[O-])c2)nc1 | -8 | 0 | -5 | -6 | 5 | -1 | .
CCOC(=O)c1csc(NNC=O)n1 | 4 | 1 | 5 | -2 | 0 | 1 | .
CS(=O)(=O)N(CC(=O)Nc1cccnc1)c1ccc2c(c1)OCO2 | -3 | 0 | -1 | 14* | 3 | -2 | 5
Cc1ccc(O)c(NC(=S)NC(=O)Cc2ccc(Cl)cc2)c1 | -2 | 4 | 1 | . | -3 | 2 | .
Cn1c(N2CCOCC2)nc2c1c(=O)n(Cc1ccc(Cl)c(Cl)c1)c(=O)n2C | -7 | 0 | 6 | 18* | 0 | 0 | 4
COC(=O)c1nnn(-c2ccsc2C(=O)OC)c1C(=O)OC | 0 | -1 | 2 | -5 | 0 | -2 | .
CNC(=O)C(=O)Nc1c(O)c2ccccc2[nH]c1=O | 0 | 2 | -1 | 18* | 0 | 2 | 3
O=[N+]([O-])c1ccc(C(=S)N2CCN(c3ccc(F)cc3)CC2)cc1 | 0 | 3 | 2 | 15* | -1 | 0 | 6
O=C(Nc1cccc2ncccc12)c1ccc(F)cc1 | 5 | 4 | -4 | -11 | 5 | -2 | .

Screens deposited in PubChem BioAssay by The Scripps Research Institute Molecular Screening Center.
